{"source": "ChEMBL document CHEMBL1800034", "about": "“A synthetic 7,8-dihydroxyflavone derivative promotes neurogenesis and exhibits potent antidepressant effect” (J Med Chem, 2010)", "key": {"[1]": {"molecular_target": "BDNF/NT-3 growth factors receptor (Rattus norvegicus) (UniProt Q63604)", "sequence (Q63604 whole entry)": "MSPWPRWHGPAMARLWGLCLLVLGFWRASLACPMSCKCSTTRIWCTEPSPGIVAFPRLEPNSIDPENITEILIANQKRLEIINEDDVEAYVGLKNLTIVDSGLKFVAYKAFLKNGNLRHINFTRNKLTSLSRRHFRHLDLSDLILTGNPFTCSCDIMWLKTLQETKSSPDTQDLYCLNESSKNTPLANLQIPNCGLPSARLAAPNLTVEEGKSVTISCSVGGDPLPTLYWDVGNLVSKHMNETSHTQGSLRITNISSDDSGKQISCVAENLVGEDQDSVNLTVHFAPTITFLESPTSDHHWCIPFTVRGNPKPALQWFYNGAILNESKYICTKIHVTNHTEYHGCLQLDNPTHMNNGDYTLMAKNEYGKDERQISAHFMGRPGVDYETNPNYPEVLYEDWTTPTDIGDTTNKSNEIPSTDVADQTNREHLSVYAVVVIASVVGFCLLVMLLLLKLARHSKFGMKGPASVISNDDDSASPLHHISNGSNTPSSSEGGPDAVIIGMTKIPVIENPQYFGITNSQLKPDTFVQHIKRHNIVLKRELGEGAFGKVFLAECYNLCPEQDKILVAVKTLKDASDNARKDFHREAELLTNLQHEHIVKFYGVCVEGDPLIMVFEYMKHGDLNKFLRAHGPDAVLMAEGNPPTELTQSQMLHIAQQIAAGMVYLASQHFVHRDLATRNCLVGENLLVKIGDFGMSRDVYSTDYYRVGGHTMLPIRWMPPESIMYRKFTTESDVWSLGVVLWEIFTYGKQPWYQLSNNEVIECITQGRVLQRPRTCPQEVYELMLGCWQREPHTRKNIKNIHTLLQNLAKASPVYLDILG", "assay": "Agonist activity at TrkB in E17 rat primary cortical neurons assessed as TrkB phosphorylation at 817 at 500 nM after 15 mins by immunoblotting", "assay_type": "functional, cell-based", "settings": "Cerebral cortex neuron", "how_it_was_run": "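Rat cortical neurons from E17 embryos, 13 DIV, were treated with 500 nM compound for 15 min. Lysates were run on 10% SDS-PAGE and immunoblotted with p-TrkB Y817 antibody at 1:20,000–40,000.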"}, "[2]": {"molecular_target": "BDNF/NT-3 growth factors receptor (Rattus norvegicus) (UniProt Q63604)", "assay": "Agonist activity at TrkB in E17 rat primary cortical neurons assessed as AKT phosphorylation at Ser 473 at 500 nM after 15 mins by ELISA", "assay_type": "functional, cell-based", "settings": "Cerebral cortex neuron"}, "[3]": {"molecular_target": "BDNF/NT-3 growth factors receptor (Rattus norvegicus) (UniProt Q63604)", "assay": "Agonist activity at TrkB in E17 rat primary cortical neurons by immunoblotting", "assay_type": "functional, cell-based", "settings": "Cerebral cortex neuron"}, "[4]": {"molecular_target": "BDNF/NT-3 growth factors receptor (Rattus norvegicus) (UniProt Q63604)", "assay": "Agonist activity at TrkB in E17 rat primary rat cortical neurons assessed as AKT phosphorylation at Ser 473 at 500 nM after 15 mins by ELISA", "assay_type": "functional"}, "Mus musculus": {"system": "Mus musculus", "assay": "Neuroprotective activity in C57BL/6J mouse assessed as inhibition of kainic acid-induced caspase 3 activation in hippocampus region at 5 mg/kg, po administered 2 to 8 hrs prior to kainic acid challenge measured after 2 hrs by immunoblotting", "assay_type": "functional, organism-based", "set-up": "dose 5 mg/kg", "how_it_was_run": "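C57BL/6J mice dosed orally by gavage at 5 mg/kg. Kainic acid 20 mg/kg i.p. given at 0, 2 or 6 h after dosing. Mice killed 2 h after kainic acid; hippocampal lysates immunoblotted with anti-p-TrkB and anti-active caspase-3.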"}, "[5]": {"molecular_target": "BDNF/NT-3 growth factors receptor (Rattus norvegicus) (UniProt Q63604)", "assay": "Agonist activity at TrkB in E17 rat primary cortical neurons assessed as AKT phosphorylation at Ser 473 at 500 nM after 15 mins by ELISA relative to control", "assay_type": "functional, cell-based", "settings": "Cerebral cortex neuron"}, "[6]": {"molecular_target": "BDNF/NT-3 growth factors receptor (Rattus norvegicus) (UniProt Q63604)", "assay": "[…] in E17 rat primary cortical neurons at 500 nM after 15 mins by immunoblotting", "settings": "Cerebral cortex neuron", "how_it_was_run": "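Primary cortical neurons from E17 rat embryos, 13 DIV, exposed to compound at 500 nM for 15 min. Lysates resolved on 10% SDS-PAGE and immunoblotted for phospho-TrkB (p-TrkB Y817 antibody, 1:20,000–40,000) alongside other signalling antibodies.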"}}, "note": "Active and inactive are the calls of the source. No cut-off for these calls is given here."}
{"smiles": "O=c1c(O)c(-c2ccccc2)oc2cc(O)ccc12", "values": [{"measurement": "Activity", "setting": "[1]", "result": "Active"}, {"measurement": "Activity", "setting": "[2]", "result": "Active"}]}
{"smiles": "O=c1cc(-c2ccccc2)oc2c(O)c(O)cc(O)c12", "values": [{"measurement": "Activity", "setting": "[1]", "result": "Active"}, {"measurement": "Activity", "setting": "[2]", "result": "Active"}]}
{"smiles": "O=c1cc(-c2ccc(O)cc2)oc2c(O)c(O)ccc12", "values": [{"measurement": "Activity", "setting": "[1]", "result": "Active"}]}
{"smiles": "O=c1cc(-c2ccccc2)oc2cc(O)ccc12", "values": [{"measurement": "Activity", "setting": "[2]", "result": "inactive"}]}
{"smiles": "COc1cccc(-c2cc(=O)c3ccccc3o2)c1OC", "values": [{"measurement": "Activity", "setting": "[2]", "result": "inactive"}]}
{"smiles": "O=c1c(O)c(-c2ccccc2O)oc2c(O)c(O)ccc12", "values": [{"measurement": "Activity", "setting": "[1]", "result": "Active"}, {"measurement": "Activity", "setting": "[2]", "result": "Active"}]}
{"smiles": "O=c1cc(-c2ccccc2)oc2ccccc12", "values": [{"measurement": "Activity", "setting": "[2]", "result": "inactive"}]}
{"smiles": "C[S+](C)[O-]", "values": [{"measurement": "Activity", "setting": "[2]", "result": "inactive"}]}
{"smiles": "O=c1cc(-c2ccccc2O)oc2c(O)c(O)ccc12", "values": [{"measurement": "Activity", "setting": "[1]", "result": "Active"}, {"measurement": "Activity", "setting": "[2]", "result": "Active"}]}
{"smiles": "COc1cccc(-c2cc(=O)c3ccc(O)cc3o2)c1", "values": [{"measurement": "Activity", "setting": "[2]", "result": "inactive"}]}
{"smiles": "O=c1cc(-c2ccc(O)cc2O)oc2ccccc12", "values": [{"measurement": "Activity", "setting": "[2]", "result": "inactive"}]}
{"smiles": "O=c1cc(-c2ccc(O)c(O)c2)oc2cc(O)ccc12", "values": [{"measurement": "Activity", "setting": "[2]", "result": "inactive"}]}
{"smiles": "COc1ccc2c(=O)cc(-c3ccccc3)oc2c1OC", "values": [{"measurement": "Activity", "setting": "[3]", "result": "Active"}, {"measurement": "Activity", "setting": "[2]", "result": "inactive"}]}
{"smiles": "COc1ccc2c(=O)cc(-c3ccccc3)oc2c1O", "values": [{"measurement": "Activity", "setting": "[3]", "result": "Active"}, {"measurement": "Activity", "setting": "[1]", "result": "Active"}, {"measurement": "Activity", "setting": "[2]", "result": "Active"}]}
{"smiles": "O=c1cc(-c2cc(O)cc(O)c2)oc2ccccc12", "values": [{"measurement": "Activity", "setting": "[2]", "result": "inactive"}]}
{"smiles": "O=c1cc(-c2ccccc2)oc2ccc(O)c(O)c12", "values": [{"measurement": "Activity", "setting": "[2]", "result": "inactive"}]}
{"smiles": "O=c1cc(-c2ccccc2)oc2cc(O)cc(O)c12", "values": [{"measurement": "Activity", "setting": "[2]", "result": "inactive"}]}
{"smiles": "COc1ccc(-c2cc(=O)c3ccc(O)cc3o2)cc1", "values": [{"measurement": "Activity", "setting": "[1]", "result": "Active"}, {"measurement": "Activity", "setting": "[2]", "result": "inactive"}]}
{"smiles": "COc1c(O)ccc2c(=O)c(-c3ccc(Cl)cc3)coc12", "values": [{"measurement": "Activity", "setting": "[2]", "result": "inactive"}]}
{"smiles": "O=c1cc(-c2cccc(O)c2)oc2c1ccc1ccccc12", "values": [{"measurement": "Activity", "setting": "[2]", "result": "inactive"}]}
{"smiles": "O=c1cc(-c2cccc(O)c2)oc2ccccc12", "values": [{"measurement": "Activity", "setting": "[2]", "result": "inactive"}]}
{"smiles": "O=c1c(-c2ccccc2)coc2cc(O)ccc12", "values": [{"measurement": "Activity", "setting": "[2]", "result": "inactive"}]}
{"smiles": "O=c1cc(-c2ccc(O)cc2)oc2ccccc12", "values": [{"measurement": "Activity", "setting": "[2]", "result": "inactive"}]}
{"smiles": "O=c1cc(-c2ccc(O)c(O)c2)oc2ccccc12", "values": [{"measurement": "Activity", "setting": "[2]", "result": "inactive"}]}
{"smiles": "O=c1c(O)c(-c2cccc(O)c2)oc2cc(O)ccc12", "values": [{"measurement": "Activity", "setting": "[2]", "result": "inactive"}]}
{"smiles": "O=c1c(O)c(-c2ccccc2O)oc2ccccc12", "values": [{"measurement": "Activity", "setting": "[2]", "result": "inactive"}]}
{"smiles": "O=c1cc(-c2cncnc2)oc2c(O)c(O)ccc12", "values": [{"measurement": "Activity", "setting": "[4]", "result": "Active"}]}
{"smiles": "O=c1cc(-c2cccc(O)c2O)oc2ccccc12", "values": [{"measurement": "Activity", "setting": "[2]", "result": "inactive"}]}
{"smiles": "COc1cc(-c2oc3cc(O)ccc3c(=O)c2O)cc(OC)c1OC", "values": [{"measurement": "Activity", "setting": "[2]", "result": "inactive"}]}
{"smiles": "O=c1cc(-c2ccc(F)cc2)[nH]c2c(O)c(O)ccc12", "values": [{"measurement": "Activity", "setting": "[4]", "result": "inactive"}]}
{"smiles": "O=c1cc(-c2ccccc2)oc2cccc(O)c12", "values": [{"measurement": "Activity", "setting": "[2]", "result": "inactive"}]}
{"smiles": "C=C(C)[C@H]1CN[C@H](C(=O)O)[C@H]1CC(=O)O", "values": [{"measurement": "inhibition", "setting": "Mus musculus", "result": "Active"}]}
{"smiles": "O=c1cc(-c2ccccc2)[nH]c2c(O)c(O)ccc12", "values": [{"measurement": "Activity", "setting": "[4]", "result": "inactive"}]}
{"smiles": "O=c1cc(-c2ccccc2)oc2cc(O)c(O)c(O)c12", "values": [{"measurement": "Activity", "setting": "[2]", "result": "inactive"}]}
{"smiles": "COc1cccc(-c2cc(=O)c3ccc(OC)cc3o2)c1", "values": [{"measurement": "Activity", "setting": "[2]", "result": "inactive"}]}
{"smiles": "O=c1cc(-c2cccc(O)c2)oc2c(O)c(O)ccc12", "values": [{"measurement": "Activity", "setting": "[1]", "result": "Active"}, {"measurement": "fold change (FC)", "setting": "[5]", "result": 2}]}
{"smiles": "O=c1cc(-c2ccccc2O)oc2ccccc12", "values": [{"measurement": "Activity", "setting": "[2]", "result": "inactive"}]}
{"smiles": "O=c1cc(-c2cccc(O)c2)oc2cc(O)ccc12", "values": [{"measurement": "Activity", "setting": "[1]", "result": "Active"}, {"measurement": "Activity", "setting": "[2]", "result": "Active"}]}
{"smiles": "O=c1c(O)c(-c2ccccc2)oc2ccccc12", "values": [{"measurement": "Activity", "setting": "[2]", "result": "inactive"}]}
{"smiles": "COc1cccc(-c2oc3ccccc3c(=O)c2OC)c1", "values": [{"measurement": "Activity", "setting": "[2]", "result": "inactive"}]}
{"smiles": "COc1ccc(-c2c(C)c3ccc(O)cc3oc2=O)cc1", "values": [{"measurement": "Activity", "setting": "[2]", "result": "inactive"}]}
{"smiles": "O=c1cc(-c2ccccc2)oc2cc(O)c(O)cc12", "values": [{"measurement": "Activity", "setting": "[2]", "result": "Active"}]}
{"smiles": "O=c1cc(-c2ccccc2)oc2ccc(O)cc12", "values": [{"measurement": "Activity", "setting": "[2]", "result": "inactive"}]}
{"smiles": "O=c1cc(-c2cccc(O)c2)oc2cc(O)c(O)cc12", "values": [{"measurement": "Activity", "setting": "[2]", "result": "Active"}]}
{"smiles": "COc1ccccc1-c1cc2ccc(O)cc2oc1=O", "values": [{"measurement": "Activity", "setting": "[2]", "result": "inactive"}]}
{"smiles": "O=c1c(O)c(-c2cccc(O)c2)oc2ccccc12", "values": [{"measurement": "Activity", "setting": "[2]", "result": "inactive"}]}
{"smiles": "O=c1c(O)c(-c2ccc(O)c(O)c2)oc2c(O)c(O)cc(O)c12", "values": [{"measurement": "inhibition", "setting": "[6]", "result": "Active"}]}
